# Assay outcomes: PubChem BioAssay, Broad Institute
# CaV13 ICDI inh: Primary screen for inhibitors of IQ motif and Ca2+-dependent inactivation inhibitor domain binding in CACNA1D, Förster resonance energy transfer in living cells, … | inhibition, % at 12.3 µM | HEK cells, CFP/YFP FRET ICDI-IQ, plate reader, 10 min; percent FRET-ratio fall versus neutral wells | 340,000 compounds, 0.098% hits;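 active = mean replicate inhibition of at least 30% and at least 1% of replicates passing that level; inconclusive = only one of the two criteria is met; inactive = neither criterion is met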;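 note: 0% = median of the neutral control wells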
# DENV2 CPE: DENV2-induced cell death inhibition | 350,000 compounds, 1.7% hits | DENV2-infected cells, cytopathic effect rescue, plate reader | AID 651640 | CPE inhibition, % at 9.99 µM; in the data active = CPE inhibition above about 20%, passing the limit was not always enough; inconclusive = no clear call, values can overlap the other calls; tested in BHK-21 cells;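 note: 0% = median of neutral control wells and 100% = median of positive control wells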
# S100A4 inh HTS: inhibitors of human S100A4 binding to myosin IIA peptide | 360,000 compounds, 0.14% hits | S100A4/TAMRA-MyoIIA peptide fluorescence polarization | inhibition, % at 10.7 µM | P26447;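 active = mean inhibition of at least 70% across replicates, with every replicate also reaching that level; inconclusive = mean inhibition reaches 70% but some replicates fall short; inactive = mean inhibition below 70%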
# Target sequence (P26447 whole entry, looked up): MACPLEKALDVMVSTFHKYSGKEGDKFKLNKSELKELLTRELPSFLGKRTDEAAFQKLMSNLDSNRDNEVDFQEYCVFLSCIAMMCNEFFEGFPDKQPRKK
#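 Assay system: human S100A4 monomer with TAMRA-labelled myosin IIA peptide / Buffer or medium: Calcium-containing HEPES buffer, pH 7.2 / Reagent: TAMRA-labelled myosin IIA heavy-chain peptide probe, 5 nM / Compound: one dose per compound / Timing: polarization read 5 min after assay mix addition, stable 5–60 min / Benchmarks: neutral control DMSO, positive control TFP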
# AF4-AF9 inh: blocks AF4 peptide binding to human AF9. P42568. AlphaScreen, biotin-AF4 peptide binding to FLAG-AF9. inhibition, % at 10 µM. 350,000 compounds, 0.47% hits. AID 651704;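 active = every replicate reaching a set inhibition limit, whatever the replicate mean, cut at about 25% in these data; inconclusive = mean inhibition reaches that limit but some replicates miss it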;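 note: 0% = plate neutral control median and 100% = total signal loss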
# Target sequence (P42568 whole entry, looked up): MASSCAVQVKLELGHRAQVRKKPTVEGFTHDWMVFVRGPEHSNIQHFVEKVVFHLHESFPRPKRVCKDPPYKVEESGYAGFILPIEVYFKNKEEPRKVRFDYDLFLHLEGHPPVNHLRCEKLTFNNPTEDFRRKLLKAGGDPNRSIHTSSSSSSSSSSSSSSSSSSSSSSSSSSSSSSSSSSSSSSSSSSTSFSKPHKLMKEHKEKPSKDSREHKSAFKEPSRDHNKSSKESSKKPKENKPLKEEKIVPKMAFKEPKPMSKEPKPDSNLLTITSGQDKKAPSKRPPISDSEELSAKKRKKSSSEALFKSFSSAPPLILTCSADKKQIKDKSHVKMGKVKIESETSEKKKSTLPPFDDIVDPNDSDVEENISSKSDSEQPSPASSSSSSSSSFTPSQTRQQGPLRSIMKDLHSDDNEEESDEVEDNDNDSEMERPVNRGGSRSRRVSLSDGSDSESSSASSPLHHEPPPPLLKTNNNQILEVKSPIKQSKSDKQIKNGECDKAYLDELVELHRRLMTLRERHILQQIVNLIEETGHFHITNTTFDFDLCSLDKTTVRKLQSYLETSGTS
# SIRT5 block: sirtuin-5 (human) deacylase inhibition; Purified SirT5, succinyl-peptide AMC, trypsin-coupled fluorescence; inhibition, % at 15 µM; 330,000 compounds, 1.1% hits; AID 652115; in the data active = inhibition above about 15%; inconclusive = no clear call, values can overlap the other calls
# An asterisk follows results filed as active; ? = inconclusive; . = no result given. Shown are actives, neighbours in structure and some others; about 2.7% of the full set was active somewhere.
SMILES,CaV13 ICDI inh,DENV2 CPE,S100A4 inh HTS,AF4-AF9 inh,SIRT5 block
O=C(NNc1nc(N2CCOCC2)nc(N2CCOCC2)n1)Nc1ccc(Cl)cc1,-5,2,-4,2,15*
C[C@@H]1CN([C@@H](C)CO)C(=O)Cc2cc(N(C)C)ccc2O[C@@H]1CN(C)Cc1ccc(Cl)c(Cl)c1,.,1,7,43*,0
CCCNC(=O)C[C@H]1CC[C@H]2[C@@H](COC[C@@H](O)CN2Cc2ccc(Cl)c(Cl)c2)O1,.,-8,0,0,0
COc1ccc(NC(=O)Nc2ccc3c(c2)[C@H]2C[C@@H](CC(=O)NCc4ccc5c(c4)OCO5)O[C@@H](CO)[C@H]2O3)cc1,.,-7,-4,-2,3
Nc1ccc2ccc(O)cc2c1,-6,0,-1,7,-5
N#C[C@@H]1[C@H](c2ccccc2C2=CCCCC2)[C@H](CO)N1C(=O)c1ccccn1,.,16,4,-9,8
CC(C)(C)[C@H]1CCC(=O)N([C@H](CSc2ccc(Br)cc2)Cc2ccccc2)CC1,-9,-14,8,-4,1
COc1ccc(-c2ccc([C@H]3[C@@H](C#N)N(C(=O)C4CCC4)[C@H]3CO)cc2)cc1,.,1,7,-3,-6
C[C@@H]1CN([C@H](C)CO)C(=O)c2cc(NC(=O)c3ccncc3)ccc2O[C@@H](C)CCCCO[C@@H]1CN(C)Cc1ccc(C(F)(F)F)cc1,.,2,10,0,11
COc1ccc(C)cc1NS(=O)(=O)c1ccc2c(c1)n(C)c(=O)n2C,-4,6,6,1,-1
Cc1noc(C)c1S(=O)(=O)Nc1ccc2c(c1)C(=O)N([C@@H](C)CO)C[C@H](C)[C@H](CN(C)C(=O)CCCN(C)C)OCCCC[C@H](C)O2,.,73*,.,.,.
CCCCOc1ccc(C(=O)NCCOc2cccc(OC)c2)cc1,-4,53*,-9,-3,-2
COc1ccc(NC(=O)Nc2ccc3c(c2)C(=O)N([C@@H](C)CO)C[C@@H](C)[C@@H](CN(C)Cc2ccccc2)OCCCC[C@H](C)O3)cc1,.,42*,-10,3,3
C[C@H](CO)N1C[C@H](C)[C@@H](CN(C)C(=O)CN(C)C)Oc2cc(Br)ccc2S1(=O)=O,.,33*,5,-3,-2
C[C@@H]1CN([C@H](C)CO)C(=O)c2cccc(NC(=O)c3nc4ccccc4s3)c2O[C@H]1CN(C)S(=O)(=O)c1ccc(F)cc1,.,-5,-3,-28,-2
COc1ccccc1-c1ccc2c(c1)O[C@H](CN(C)S(=O)(=O)c1ccc(F)cc1)[C@@H](C)CN([C@H](C)CO)S2(=O)=O,.,.,.,-3,.
CCCN[C@@H]1C(=O)N2C(C(=O)OCCC)=C(C)CS[C@H]12,-4,72*,0,-13,1
Cc1ccccc1S(=O)(=O)N1C(c2ccc(Cl)cc2)CC=C(C(=O)O)C1c1cccc(Cl)c1 (configuration not stated),-9,67*,-1,-3,.
CC(C)CC#Cc1ccc2c(c1)O[C@@H](CN(C)C(=O)CC1CC1)[C@@H](C)CN([C@H](C)CO)S2(=O)=O,.,-1,2,1,25*
COCC(=O)Nc1ccc2c(c1)OC[C@H](C)N(C(=O)c1ccncc1)C[C@H](C)[C@H](OC)CN(C)C2=O,.,13,0,-1,-6
C[C@H](CO)N1C[C@H](C)[C@@H](CN(C)S(C)(=O)=O)Oc2ccc(NS(=O)(=O)c3ccc(F)cc3)cc2CC1=O,.,-5,3,1,-1
C[C@@H]1CN([C@H](C)CO)S(=O)(=O)c2ccc(C#CC(C)(C)O)cc2O[C@H]1CN(C)C(=O)C1CCCCC1,.,14,-25,.,-1
O=C(CN(Cc1ccccc1)C1=NCCS1)c1ccccc1,-5,39*,0,5,0
O=C(C[C@H]1C[C@H]2c3cc(NC(=O)Nc4ccc(C(F)(F)F)cc4)ccc3O[C@H]2[C@H](CO)O1)NCc1ccc2c(c1)OCO2,.,4,1,1,7
C[C@@H]1CN([C@@H](C)CO)C(=O)c2cccc(NC(=O)Nc3ccc(C(F)(F)F)cc3)c2O[C@H]1CN(C)C(=O)NC1CCCCC1,.,1,4,2,101*
SMILES,CaV13 ICDI inh,DENV2 CPE,S100A4 inh HTS,AF4-AF9 inh,SIRT5 block
CCCNC(=O)N(C)C[C@@H]1Oc2cc(C#CCC(C)C)ccc2S(=O)(=O)N([C@@H](C)CO)C[C@H]1C,.,36*,6,3,2
CCCC#Cc1ccc2c(c1)O[C@@H](CN(C)C(=O)c1ccccc1F)[C@H](C)CN([C@@H](C)CO)S2(=O)=O,.,-16,1,0,14
C[C@@H]1CN([C@H](C)CO)C(=O)c2cc(C3=CCCC3)cnc2O[C@H]1CN(C)C(=O)C1CCOCC1,.,38*,13,-2,1
Cc1ccc(-c2cnc3c(c2)C(=O)N([C@H](C)CO)C[C@@H](C)[C@H](CN(C)C(=O)Cc2ccncc2)O3)cc1,.,-1,-16,5,2
CO[C@H](CN(C)S(=O)(=O)c1cccc(Cl)c1)[C@H](C)CN([C@@H](C)CO)S(=O)(=O)c1ccc(Cl)cc1,.,2,11,0,1
NC(=O)C1(c2ccccc2)OC1c1ccccc1 (configuration not stated),-5,41*,2,0,.
COCCNc1nc(NCc2cccs2)nc2ccsc12,-4,-3,5,2,-4
C[C@@H]1CCCCO[C@@H](CN(C)C(=O)c2ccncc2)[C@H](C)CN([C@@H](C)CO)C(=O)c2cc(NC(=O)c3ccncc3)ccc2O1,.,?,8,0,-3
Cc1noc(C)c1NC(=O)N(C)C[C@H]1Oc2ccc(NC(=O)Nc3ccc(C(F)(F)F)cc3)cc2C(=O)N([C@@H](C)CO)C[C@H]1C,.,-3,6,7,0
O=C(C[C@@H]1CC[C@H]2[C@@H](COC[C@@H](O)CN2S(=O)(=O)c2ccc(F)cc2)O1)N[C@@H]1CCN(Cc2ccccc2)C1,.,1,-1,3,-4
CN(C(=O)c1ccc(NC(=O)Cc2ccc(NC(=O)C3CCN(C(=O)C4CCCCC4)CC3)cc2)cc1)C1CCCC1,-8,86*,13,9,-3
CC(=O)N(C)C[C@H]1Oc2ncc(C3=CCCC3)cc2C(=O)N([C@H](C)CO)C[C@H]1C,.,18,-7,-6,34*
C[C@@H]1CN([C@H](C)CO)C(=O)c2cc(NC(=O)CCN3CCOCC3)ccc2O[C@@H]1CN(C)C(=O)Nc1ccc2c(c1)OCO2,.,50*,5,-2,-5
CC(C)=CCOc1c2ccoc2cc2oc(=O)ccc12,.,125*,-4,-3,0
